Test results taken from ChEMBL document CHEMBL3124890, “SAR studies on trisubstituted benzimidazoles as inhibitors of Mtb FtsZ for the development of novel antitubercular agents” (J Med Chem, 2013).
Converted amounts (≈) assume the structure as drawn.

Key:
[1] = test system: Mycobacterium tuberculosis; test: […]; format: functional, TN587
Method in brief: (§1)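 Strains were grown at 37 °C in 7H9 Middlebrook broth with 10% OADC, 0.05% Tween and 0.2% glycerol. Compounds were dissolved in DMSO and serially diluted 2-fold, then bacteria were added. Plates were incubated 6 days at 37 °C, then 24 h more with Alamar Blue. MIC was the lowest concentration (μg/mL) that prevented the colour change. Run in triplicate.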

[2] = test system: Mycobacterium tuberculosis; test: […]; format: functional, NHN382; method in brief: as §1

SMILES	MIC [1] [µg/mL]	MIC [2] [µg/mL]
NNC(=O)c1ccncc1 [ISONIAZID]	0.25 (≈ 1.82 µM)	0.25 (≈ 1.82 µM)
CCCCOC(=O)Nc1cc2nc(C3CCCCC3)[nH]c2cc1N(CC)CC	1.25 (≈ 3.23 µM)	1.25 (≈ 3.23 µM)
CCCCOC(=O)Nc1cc2nc(C3CCCCC3)[nH]c2cc1N(C)C	0.13 (≈ 0.363 µM)	0.06 (≈ 0.167 µM)
CCc1ccc(C(=O)Nc2cc3nc(C4CCCCC4)[nH]c3cc2N(C)C)cc1	0.16 (≈ 0.41 µM)	0.16 (≈ 0.41 µM)
